Assay results from ChEMBL document CHEMBL1152672, “Side chain azasteroids and thiasteroids as sterol methyltransferase inhibitors in ergosterol biosynthesis” (2009).
Values after ≈ are worked out from the molar mass of the structure shown.

Tests used:
[1] = target: T1, Sterol 24-C-methyltransferase (Yarrowia lipolytica) (UniProt Q6C2D9); experiment: Inhibition of Yarrowia lipolytica 24-sterol C-methyltransferase assessed as ergosterol-3-trimethylsilyl derivative level at 0.06 ug/mL after 48 hrs by GC-MS analysis relative to untreated control; set-up: scale not given: the % may be the effect or the level left
T1 sequence (whole entry): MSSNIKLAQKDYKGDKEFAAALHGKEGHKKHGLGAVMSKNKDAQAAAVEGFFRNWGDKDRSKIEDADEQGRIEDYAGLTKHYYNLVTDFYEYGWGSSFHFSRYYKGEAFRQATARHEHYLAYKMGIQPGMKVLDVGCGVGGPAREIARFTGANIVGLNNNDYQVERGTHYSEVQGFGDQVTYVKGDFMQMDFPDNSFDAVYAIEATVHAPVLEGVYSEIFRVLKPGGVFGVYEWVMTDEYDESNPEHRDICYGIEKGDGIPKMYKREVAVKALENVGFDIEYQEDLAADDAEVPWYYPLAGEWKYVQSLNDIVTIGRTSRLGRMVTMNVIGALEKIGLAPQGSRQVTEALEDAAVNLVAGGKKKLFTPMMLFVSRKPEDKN
Summary of the method: (§1)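 Whole-cell sterol profiling. Y. lipolytica at 50,000 CFU/mL was exposed to compounds added from ethanol for 48 ± 2 h at 28 °C, and the MIC/2 and/or MIC/4 wells were used. Cells were pelleted and PBS-washed, then saponified in 1 M NaOH at 70 °C for 1 h. Sterols were extracted into TBME with a cholesterol internal standard and silylated to TMS ethers. GC-MS full scan, with each sterol given as % of total integrated quantifier-ion area.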

[2] = target: T1, Sterol 24-C-methyltransferase (Yarrowia lipolytica); experiment: Inhibition of Yarrowia lipolytica 24-SMT assessed as ergosterol-3-trimethylsilyl derivative level at 0.2 ug/mL after 48 hrs by GC-MS analysis relative to untreated control; set-up: scale not given: the % may be the effect or the level left; summary of the method: as §1
[3] = target: T1, Sterol 24-C-methyltransferase (Yarrowia lipolytica); experiment: Inhibition of Yarrowia lipolytica 24-SMT assessed as 5-dehydroepisterol-3-trimethylsilyl derivative at 0.2 ug/mL after 48 hrs by GC-MS analysis relative to untreated control; set-up: scale not given: the % may be the effect or the level left; summary of the method: as §1
[4] = target: T1, Sterol 24-C-methyltransferase (Yarrowia lipolytica); experiment: Inhibition of Yarrowia lipolytica 24-SMT assessed as dehydroergosterol-3-trimethylsilyl derivative at 0.06 ug/mL after 48 hrs by GC-MS analysis relative to untreated control; set-up: scale not given: the % may be the effect or the level left; summary of the method: as §1
[5] = target: T1, Sterol 24-C-methyltransferase (Yarrowia lipolytica); experiment: Inhibition of Yarrowia lipolytica 24-SMT assessed as 5-dehydroepisterol-3-trimethylsilyl derivative at 0.06 ug/mL after 48 hrs by GC-MS analysis relative to untreated control; set-up: scale not given: the % may be the effect or the level left; summary of the method: as §1
[6] = target: T1, Sterol 24-C-methyltransferase (Yarrowia lipolytica); experiment: Inhibition of Yarrowia lipolytica 24-SMT assessed as dehydroergosterol-3-trimethylsilyl derivative at 0.2 ug/mL after 48 hrs by GC-MS analysis relative to untreated control; set-up: scale not given: the % may be the effect or the level left; summary of the method: as §1
[7] = target: T1, Sterol 24-C-methyltransferase (Yarrowia lipolytica); experiment: Inhibition of Yarrowia lipolytica 24-SMT assessed as cholesta-7,24-dien-3-trimethylsilyl derivative at 0.2 ug/mL after 48 hrs by GC-MS analysis relative to untreated control; set-up: scale not given: the % may be the effect or the level left; summary of the method: as §1
[8] = target: T1, Sterol 24-C-methyltransferase (Yarrowia lipolytica); experiment: Inhibition of Yarrowia lipolytica 24-SMT assessed as cholesta-5,7,24-trien-3-trimethylsilyl derivative at 0.06 ug/mL after 48 hrs by GC-MS analysis relative to untreated control; set-up: scale not given: the % may be the effect or the level left; summary of the method: as §1
[9] = target: T1, Sterol 24-C-methyltransferase (Yarrowia lipolytica); experiment: Inhibition of Yarrowia lipolytica 24-SMT assessed as cholesta-5,7,24-trien-3-trimethylsilyl derivative at 0.2 ug/mL after 48 hrs by GC-MS analysis relative to untreated control; set-up: scale not given: the % may be the effect or the level left; summary of the method: as §1
[10] = target: T1, Sterol 24-C-methyltransferase (Yarrowia lipolytica); experiment: Inhibition of Yarrowia lipolytica 24-SMT assessed as lanosterol-3-trimethylsilyl derivative at 0.2 ug/mL after 48 hrs by GC-MS analysis relative to untreated control; set-up: scale not given: the % may be the effect or the level left; summary of the method: as §1
Yarrowia lipolytica = experiment: Antimicrobial activity against Yarrowia lipolytica after 48 hrs; format: functional
Summary of the method: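 Broth dilution MIC per DIN 58940-84. Log-phase Y. lipolytica in yeast extract/peptone/glucose medium, counted against a 0.5 McFarland standard (A570) and seeded at 50,000 CFU/mL in 2 mL wells. Compounds added from ethanol; final concentrations 2 to 0.06125 µg/mL unless otherwise stated. Plates incubated 48 ± 2 h at 28 °C. MIC is the lowest concentration with no visible growth.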

[11] = target: T1, Sterol 24-C-methyltransferase (Yarrowia lipolytica); experiment: Inhibition of Yarrowia lipolytica 24-SMT assessed as lanosterol-3-trimethylsilyl derivative at 0.06 ug/mL after 48 hrs by GC-MS analysis relative to untreated control; set-up: scale not given: the % may be the effect or the level left; summary of the method: as §1
[12] = target: T1, Sterol 24-C-methyltransferase (Yarrowia lipolytica); experiment: Inhibition of Yarrowia lipolytica 24-SMT assessed as zymosterol-3-trimethylsilyl derivative level at 0.2 ug/mL after 48 hrs by GC-MS analysis relative to untreated control; set-up: scale not given: the % may be the effect or the level left; summary of the method: as §1
[13] = target: T1, Sterol 24-C-methyltransferase (Yarrowia lipolytica); experiment: Inhibition of Yarrowia lipolytica 24-SMT assessed as zymosterol-3-trimethylsilyl derivative level at 0.06 ug/mL after 48 hrs by GC-MS analysis relative to untreated control; set-up: scale not given: the % may be the effect or the level left; summary of the method: as §1
[14] = target: T1, Sterol 24-C-methyltransferase (Yarrowia lipolytica); experiment: Inhibition of Yarrowia lipolytica 24-SMT assessed as cholesta-7,24-dien-3-trimethylsilyl derivative at 0.06 ug/mL after 48 hrs by GC-MS analysis relative to untreated control; set-up: scale not given: the % may be the effect or the level left; summary of the method: as §1
[15] = target: T1, Sterol 24-C-methyltransferase (Yarrowia lipolytica); experiment: Inhibition of Yarrowia lipolytica 24-SMT assessed as dehydroergosterol-3-trimethylsilyl derivative at 1 ug/mL after 48 hrs by GC-MS analysis relative to untreated control; set-up: scale not given: the % may be the effect or the level left; summary of the method: as §1
[16] = target: T1, Sterol 24-C-methyltransferase (Yarrowia lipolytica); experiment: Inhibition of Yarrowia lipolytica 24-SMT assessed as cholesta-7,24-dien-3-trimethylsilyl derivative at 1 ug/mL after 48 hrs by GC-MS analysis relative to untreated control; set-up: scale not given: the % may be the effect or the level left; summary of the method: as §1
[17] = target: T1, Sterol 24-C-methyltransferase (Yarrowia lipolytica); experiment: Inhibition of Yarrowia lipolytica 24-SMT assessed as 5-dehydroepisterol-3-trimethylsilyl derivative at 1 ug/mL after 48 hrs by GC-MS analysis relative to untreated control; set-up: scale not given: the % may be the effect or the level left; summary of the method: as §1
[18] = target: T1, Sterol 24-C-methyltransferase (Yarrowia lipolytica); experiment: Inhibition of Yarrowia lipolytica 24-sterol C-methyltransferase assessed as cholesta-5,7,24-trien-3-trimethylsilyl derivative at 1 ug/mL after 48 hrs by GC-MS analysis relative to untreated control; set-up: scale not given: the % may be the effect or the level left; summary of the method: as §1

SMILES: C[C@H](/C=C/c1cccc[n+]1C)[C@H]1CC[C@H]2C3=CCC4C[C@@H](O)CC[C@]4(C)[C@H]3CC[C@]12C.[I-] (stereo partly specified)
- Activity [1]: 15%
- Activity [2]: 4.1%
- Activity [3]: 1%
- Activity [4]: 82.1%
- Activity [5]: 0.7%
- Activity [6]: 7%
- Activity [7]: 4.3%
- Activity [8]: 2.2%
- Activity [9]: 83.4%
- Activity [10]: 0.3%
- MIC (Yarrowia lipolytica): 1 µg/mL

SMILES: C[C@H](/C=C/c1cc[n+](C)cc1)[C@H]1CCC2C3=CCC4C[C@@H](O)CC[C@]4(C)C3CC[C@@]21C.[I-] (stereo partly specified)
- Activity [11]: 0.2%
- Activity [1]: 11.8%
- Activity [4]: 67.9%
- Activity [5]: 1.8%
- Activity [8]: 18.3%
- MIC (Yarrowia lipolytica): 0.5 µg/mL

SMILES: CCCCN(C)C[C@@H](C)[C@H]1CC[C@H]2C3=CC[C@H]4C[C@@H](O)CC[C@]4(C)[C@H]3CC[C@]12C
- Activity [3]: 4.2%
- Activity [6]: 37.4%
- Activity [7]: 5.6%
- Activity [12]: 4.2%
- Activity [9]: 48.2%
- Activity [10]: 0.4%
- MIC (Yarrowia lipolytica): 0.5 µg/mL (≈ 1.24 µM)

SMILES: CCCCCNC[C@@H](C)[C@H]1CC[C@H]2C3=CC[C@H]4C[C@@H](O)CC[C@]4(C)[C@H]3CC[C@]12C
- Activity [1]: 4.9%
- Activity [13]: 0.4%
- Activity [4]: 68.9%
- Activity [5]: 3.8%
- Activity [8]: 20.4%
- Activity [14]: 1.6%
- MIC (Yarrowia lipolytica): 0.25 µg/mL (≈ 0.622 µM)

SMILES: C[C@H](CNCCN(C)C)[C@H]1CC[C@H]2C3=CC[C@H]4C[C@@H](O)CC[C@]4(C)[C@H]3CC[C@]12C
- Activity [15]: 24.3%
- Activity [16]: 4.5%
- Activity [17]: 3.1%
- Activity [18]: 68%
- MIC (Yarrowia lipolytica): > 2 µg/mL
